Source: ChEMBL document CHEMBL2396514, “Optimization of novel nipecotic bis(amide) inhibitors of the Rho/MKL1/SRF transcriptional pathway as potential anti-metastasis agents” (Bioorg Med Chem Lett, 2013)
Values after ≈ are worked out from the molar mass of the structure shown.

Columns and labels:
[1] = Cytotoxicity against human PC3 cells at 100 uM by WST1 assay; format: cell-based, PC-3; details: read-out: INH
Outline: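 Read-out was inhibition of mitochondrial WST-1 reduction in PC-3 cells transiently transfected with an SRE.L luciferase reporter. Compound was tested at 100 μM. Values are the mean of n = 3 independent experiments.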

[2] = Kinetic solubility of the compound; format: physicochemical; details: read-out: Kinetic_solubility
PC-3 [3] = assay: Antimetastatic activity against human PC3 cells at 10 uM after 24 hrs by scratch wound assay; format: functional; details: PC-3, 24 h
Outline: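 Confluent PC-3 monolayers (5.0×10^5 cells plated, DMEM with 10% FBS) were scratched 24 h after plating. Cells were then exposed to compound at 10 μM, or 0.1% DMSO, in DMEM with 0.5% FBS. Wounds were imaged at 0 h and after 24 h (formalin-fixed, crystal violet-stained). Wound-area closure was quantified and expressed as percent inhibition relative to DMSO control.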

PC-3 [4] = assay: Antimetastatic activity against human PC3 cells after 24 hrs by scratch wound assay; format: functional, cell-based; details: PC-3, 24 h
Outline: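 PC-3 cells (5.0×10^5) were grown to confluence in DMEM with 10% FBS and scratched after 24 h. Medium was switched to DMEM with 0.5% FBS containing compound at various concentrations or 0.1% DMSO. Wounds were imaged at 0 h, then fixed (10% formalin) and crystal-violet stained at 24 h. Migration = initial minus 24 h wound area, normalized to DMSO. IC50 was taken from dose-response curves.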

[5] = Cytotoxicity against human SK-MEL-147 cells by WST1 assay; format: cell-based
Outline: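 WST-1 reduction was measured in SK-Mel-147 melanoma cells transiently transfected for the RhoC-SRE.L luciferase reporter assay.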

Mus musculus [6] = assay: Toxicity in mouse assessed as organism survival at 10 to 100 mg/kg/day, ip after 5 days; format: organism-based; parameters: route intraperitoneal; details: in vivo, 120 h
Outline: (§1)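 5-day tolerability study in mice, doses of 10, 20, 50 and 100 mg/kg/day given intraperitoneally, 3 mice per dose. Animals sacrificed on day 8, then body weight recorded, blood collected, and internal organs dissected, weighed and examined for abnormalities. Behaviour observed and survival tracked over the dosing period.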

Mus musculus [7] = assay: Toxicity in mouse assessed as increase in liver weight at 10 to 100 mg/kg/day, ip administered for 5 days measured on day 8; format: organism-based; parameters: route intraperitoneal; details: in vivo, 120 h; outline: as §1

Structure (SMILES)	cytotoxicity at 100 µM [1]	inhibition at 10 µM (PC-3 [3])	other results
CS(=O)(=O)c1cccc(C(=O)N2CCCC(C(=O)Nc3ccc(Cl)cc3)C2)c1 (centres undefined)	2%		
O=C(Nc1ccc(Cl)nc1)C1CCCN(C(=O)c2cc(C(F)(F)F)cc(C(F)(F)F)c2)C1 (centres undefined)	25%		
O=C(Nc1ccc(Cl)cc1)C1CCCN(C(=O)c2cccc(-c3nccs3)c2)C1 (centres undefined)	32%		
O=C(Nc1cccc([N+](=O)[O-])c1)C1CCCN(C(=O)c2cc(C(F)(F)F)cc(C(F)(F)F)c2)C1 (centres undefined)	9%		
O=C(Nc1cccc(Cc2ccccc2)c1)C1CCCN(C(=O)c2cc(C(F)(F)F)cc(C(F)(F)F)c2)C1 (centres undefined)		< 30%	solubility kinetic [2]: 1.89 µg/mL (≈ 3.54 µM)
O=C(Nc1cccc(Oc2ccccc2)c1)C1CCCN(C(=O)c2cc(C(F)(F)F)cc(C(F)(F)F)c2)C1 (centres undefined)	1%	< 30%	solubility kinetic [2]: 3.22 µg/mL (≈ 6 µM)
C=Cc1cccc(NC(=O)C2CCCN(C(=O)c3cc(C(F)(F)F)cc(C(F)(F)F)c3)C2)c1 (centres undefined)	1%		
O=C(Nc1ccc(Cl)cc1)C1CCCN(C(=O)c2ccc(-c3ccco3)cc2)C1 (centres undefined)	6%		
Cc1nc(-c2cccc(C(=O)N3CCCC(C(=O)Nc4ccc(Cl)cc4)C3)c2)cs1 (centres undefined)	1%		
CC(=O)Nc1cccc(C(=O)N2CCCC(C(=O)Nc3ccc(Cl)cc3)C2)c1 (centres undefined)	4%		
O=C(Nc1cccc(S(=O)(=O)N2CCCC2)c1)C1CCCN(C(=O)c2cc(C(F)(F)F)cc(C(F)(F)F)c2)C1 (centres undefined)		< 30%	
O=C(Nc1cccc(OCc2ccccn2)c1)C1CCCN(C(=O)c2cc(C(F)(F)F)cc(C(F)(F)F)c2)C1 (centres undefined)	15%		
O=C(Nc1cccc(OCCc2ccccn2)c1)C1CCCN(C(=O)c2cc(C(F)(F)F)cc(C(F)(F)F)c2)C1 (centres undefined)	5%	< 30%	
O=C(Nc1ccc(Cl)cc1)C1CCCN(C(=O)c2cccc(-c3cccs3)c2)C1 (centres undefined)	4%	70%	IC50 (PC-3 [4]): […]; solubility kinetic [2]: 1.36 µg/mL (≈ 3.2 µM)
Cc1nc(-c2cccc(NC(=O)C3CCCN(C(=O)c4cc(C(F)(F)F)cc(C(F)(F)F)c4)C3)c2)cs1 (centres undefined)	1%	42%	
O=C(Nc1cccc(-c2cnco2)c1)C1CCCN(C(=O)c2cc(C(F)(F)F)cc(C(F)(F)F)c2)C1 (centres undefined)	9%		
C[C@@H](N)[C@H]1CC[C@H](C(=O)Nc2ccncc2)CC1 [Y-27632]			IC50 (PC-3 [4]): 28 µM
CS(=O)(=O)Nc1cccc(C(=O)N2CCCC(C(=O)Nc3ccc(Cl)cc3)C2)c1 (centres undefined)	3%		
O=C(Nc1ccc(Cl)cc1)C1CCCN(C(=O)c2cccc(-c3ccco3)c2)C1 (centres undefined)		70%	Activity [5]: Non-toxic; Activity (Mus musculus [6]): Non-toxic; Activity (Mus musculus [7]): Toxic; IC50 (PC-3 [4]): 4.2 µM; solubility kinetic [2]: 3.09 µg/mL (≈ 7.56 µM)
O=C(CCNC(=O)c1cc(C(F)(F)F)cc(C(F)(F)F)c1)Nc1ccc(Cl)cc1		< 10%	solubility kinetic [2]: 2.21 µg/mL (≈ 5.04 µM)
O=C(Nc1ccc(Cl)cc1)C1CCCN(C(=O)c2cc(C(F)(F)F)cc(C(F)(F)F)c2)C1 (centres undefined)	14%	22%	IC50 (PC-3 [4]): 17 µM; solubility kinetic [2]: 4.5 µg/mL (≈ 9.4 µM)
O=C(Nc1cccc(CN2CCCC2)c1)C1CCCN(C(=O)c2cc(C(F)(F)F)cc(C(F)(F)F)c2)C1 (centres undefined)	51%		
